Assay [1] concerns the target T1, Adenosine receptor A1 (Homo sapiens) (UniProt P30542).
T1 sequence (whole entry): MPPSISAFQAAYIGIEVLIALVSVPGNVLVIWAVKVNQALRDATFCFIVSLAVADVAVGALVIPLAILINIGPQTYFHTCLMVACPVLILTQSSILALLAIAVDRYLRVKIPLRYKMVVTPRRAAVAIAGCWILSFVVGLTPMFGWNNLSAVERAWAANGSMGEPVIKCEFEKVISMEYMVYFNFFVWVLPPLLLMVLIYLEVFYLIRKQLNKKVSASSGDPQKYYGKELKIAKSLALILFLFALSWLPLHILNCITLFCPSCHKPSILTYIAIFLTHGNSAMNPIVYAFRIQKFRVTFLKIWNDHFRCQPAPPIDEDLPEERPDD
Nature of the assay: Displacement of [3H]-DPCPX from human adenosine A1 receptor expressed in CHO cell membranes at 10 uM by scintillation counting analysis relative to control. In a few lines: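 hA1-CHO membranes, pretreated with adenosine deaminase, in 50 mM Tris-HCl pH 7.4 with 1 nM [³H]DPCPX. Incubated 120 min at 25 °C. Compound 10 µM added from 100-fold DMSO stock, 1% DMSO final. Bound ligand collected on glass-fibre filters and counted by scintillation; percent inhibition of specific binding.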
(Displacement assays read how much labelled ligand stays bound in the presence of the test substance.)

The target of assay [2] is T1, Adenosine receptor A1 (Homo sapiens). As to the kind of experiment: Potentiation of [3H]CCPA binding to human adenosine A1 receptor expressed in CHO cell membranes at 10 uM after 90 mins relative to [3H]CCPA-treated control.
In assay [3] the target is T2, Adenosine receptor A3 (Homo sapiens) (UniProt P0DMS8).
T2 sequence (whole entry): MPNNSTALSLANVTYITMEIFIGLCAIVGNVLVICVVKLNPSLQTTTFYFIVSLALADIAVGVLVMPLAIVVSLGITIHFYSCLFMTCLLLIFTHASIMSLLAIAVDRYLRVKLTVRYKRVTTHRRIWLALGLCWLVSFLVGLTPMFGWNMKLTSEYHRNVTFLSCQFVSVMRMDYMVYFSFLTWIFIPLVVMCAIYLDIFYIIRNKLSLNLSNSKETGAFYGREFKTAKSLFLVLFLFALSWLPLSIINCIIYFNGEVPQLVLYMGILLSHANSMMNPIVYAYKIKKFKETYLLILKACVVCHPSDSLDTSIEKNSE
Nature of the assay: Displacement of [3H]-MRE-3008-F20 from human adenosine A3 receptor expressed in CHO cell membranes at 10 uM by scintillation counting analysis relative to control. In a few lines: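 A3-expressing CHO membranes in 50 mM Tris-HCl, 10 mM MgCl₂, 1 mM EDTA pH 7.4 with 2 nM [³H]MRE-3008-F20. Incubated 120 min at 4 °C. Compound 10 µM in 1% DMSO final. Filtration and scintillation counting; percent inhibition of specific binding.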

Assay [4] has as its target T1, Adenosine receptor A1 (Homo sapiens). As to the kind of experiment: Potentiation of CCPA-induced displacement of [3H]-DPCPX from human adenosine A1 receptor expressed in CHO cell membranes at 10 uM after 90 mins relative to CCPA-treated control. In a few lines: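 CCPA (0.01 nM–1 µM) competition against [³H]DPCPX in hA1-CHO membranes, with or without compound at 10 µM. Nonspecific binding defined with 1 µM DPCPX. Ki calculated from IC50 by the Cheng-Prusoff equation; CCPA Ki shift given as fold change; three experiments.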

Assay [5] has the same target. As to the kind of experiment: Allosteric enhancement of human adenosine A1 receptor expressed in CHO cells assessed as inhibition of forskolin-stimulated cAMP production at 100 nM preincubated for 10 mins followed by forskolin challenge measured after 5 mins by scintillation counting analysis in presence of CCPA relative to control. It counts as functional, cell-based. In outline:
(§1)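 hA1-CHO cells (10⁶ cells/mL) in phosphate buffer with adenosine deaminase 1.0 IU/mL and Ro 20-1724 0.5 mM, preincubated 10 min at 37 °C. Compound added for 10 min, alone or at 100 nM with CCPA 1 pM. Forskolin 1 µM added for 5 min, stopped with cold 6% TCA. cAMP measured by [³H]-cAMP competition protein-binding assay; percent inhibition versus control; three experiments.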
Background: Changes in cAMP serve as a functional read-out for many G protein-coupled receptors.

Assay [6] has the same target. As to the kind of experiment: Allosteric enhancement of human adenosine A1 receptor expressed in CHO cells assessed as inhibition of forskolin-stimulated cAMP production at 10 uM preincubated for 10 mins followed by forskolin challenge measured after 5 mins by scintillation counting analysis relative to control. It counts as functional, cell-based. In a few lines:
as §1

Assay [7] has as its target Adenosine receptor A2a (Homo sapiens) (UniProt P29274). As to the kind of experiment: Displacement of [3H]-ZM241385 from human adenosine A2A receptor expressed in CHO cell membranes at 10 uM by scintillation counting analysis relative to control. In a few lines: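 A2A-expressing CHO membranes, pretreated with adenosine deaminase, in 50 mM Tris-HCl, 10 mM MgCl₂ pH 7.4 with 1 nM [³H]ZM 241385. Incubated 60 min at 4 °C. Compound 10 µM in 1% DMSO final. Filtration and scintillation counting; percent inhibition of specific binding.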

Molecules are shown by their SMILES.

Adenosine receptor A2a (Homo sapiens), sequence (P29274 whole entry): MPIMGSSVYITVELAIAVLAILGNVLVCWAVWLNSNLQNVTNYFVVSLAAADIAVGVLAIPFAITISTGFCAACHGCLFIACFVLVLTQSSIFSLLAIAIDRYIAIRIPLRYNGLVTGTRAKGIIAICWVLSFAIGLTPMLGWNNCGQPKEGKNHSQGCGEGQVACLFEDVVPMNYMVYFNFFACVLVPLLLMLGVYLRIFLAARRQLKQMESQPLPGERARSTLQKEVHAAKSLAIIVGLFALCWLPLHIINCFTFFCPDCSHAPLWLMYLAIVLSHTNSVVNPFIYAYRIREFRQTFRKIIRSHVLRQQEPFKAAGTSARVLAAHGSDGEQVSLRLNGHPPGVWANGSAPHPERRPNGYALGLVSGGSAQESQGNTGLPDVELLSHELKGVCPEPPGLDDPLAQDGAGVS

With `Cc1c(Br)sc(N)c1C(=O)c1ccc(Cl)cc1`, the inhibition in assay [1] came to 1%; in assay [3], 1%; in assay [5] it was 25%; in assay [6], 21%; in assay [7], 1%. Also, the values for the fold change (FC) in assay [2] and in assay [4] were 1.8 and 1.9, respectively.
As for `CC(C)(C)Cc1csc(N)c1C(=O)c1ccc(Cl)c(Cl)c1`, the inhibition in assay [1] was found to be 1%; in assay [3] it was 10%; in assay [5], 41%; in assay [6], 43%; in assay [7], 1%. In addition, the fold change (FC) in assay [2] came out at 4.1; in assay [4], 2.
Turning to `COc1ccccc1-c1sc(N)c(C(=O)c2ccc(Cl)cc2)c1CC(C)(C)C`, the inhibition is 1% in assay [1]; 1% in assay [3]; 29% in assay [5]; 27% in assay [6]; 1% in assay [7]. For the same molecule, the fold change (FC) was determined as 2.5 in assay [2] and 1.9 in assay [4].
On to `CC(C)Cc1csc(N)c1C(=O)c1ccc(Cl)cc1`, for which the inhibition in assay [1] came to 1%; in assay [3] it was 1%; in assay [5], 19%; in assay [6], 17%; in assay [7] it was 1%. The fold change (FC) in assay [2] amounted to 1.6; in assay [4], 3.4.
With `CC(C)(C)Cc1c(-c2cccs2)sc(N)c1C(=O)c1ccc(Cl)cc1`, the inhibition was found to be 1% in assay [1]; 1% in assay [3]; 62% in assay [5]; 58% in assay [6]; 2% in assay [7]. In addition, the fold change (FC) stood at 6.2 in assay [2] and 3.9 in assay [4].
`CC(C)(C)Cc1c(-c2ccccc2)sc(N)c1C(=O)c1ccc(Cl)cc1`: the inhibition was found to be 1% in assay [1]; 1% in assay [3]; 53% in assay [5]; 51% in assay [6]; 1% in assay [7]. The fold change (FC) in assay [2] came to 6.9; in assay [4] it was 4.8.
As to `Cc1sc(N)c(C(=O)c2cccc(C(F)(F)F)c2)c1C`, the inhibition in assay [1] and in assay [7] was 1% throughout. Besides, the fold change (FC) in assay [2] is 1.3; in assay [4], 1.5.
In the case of `CC(C)(C)Cc1c(Br)sc(N)c1C(=O)c1ccc(Cl)c(Cl)c1`, the inhibition came to 1% in assay [1]; 1% in assay [3]; 40% in assay [5]; 42% in assay [6]; 1% in assay [7]. Further, the figures for the fold change (FC) in assay [2] and in assay [4] were 4.5 and 4, respectively.
With `COc1ccc(-c2sc(N)c(C(=O)c3ccc(Cl)c(Cl)c3)c2CC(C)(C)C)cc1`, the inhibition in assay [1] is 1%; in assay [3] it was 1%; in assay [5], 52%; in assay [6], 54%; in assay [7], 1%. Further, the results for the fold change (FC) in assay [2] and in assay [4] were 6 and 4.3, respectively.
On to `Cc1ccc(C(=O)c2c(N)sc(-c3ccccc3)c2CC(C)(C)C)cc1`, for which the inhibition in assay [1] is 1%; in assay [3], 1%; in assay [5] it was 61%; in assay [6], 62%; in assay [7], 6%. Also, the figures for the fold change (FC) in assay [2] and in assay [4] were 6.7 and 5, respectively.
As for `Nc1sc(-c2ccccc2)c(-c2ccccc2)c1C(=O)c1ccc(Cl)cc1`, the inhibition was 1% in assay [1]; 1% in assay [3]; 26% in assay [5]; 24% in assay [6]; 6% in assay [7]. The fold change (FC) in assay [2] came out at 2.1; in assay [4], 1.7.
Take `CC(C)(C)Cc1c(-c2ccc(Cl)c(Cl)c2)sc(N)c1C(=O)c1ccc(Cl)cc1`: the inhibition in assay [1] amounted to 1%; in assay [3], 1%; in assay [5] it was 61%; in assay [6] it was 59%; in assay [7] it was 1%. In addition, the results for the fold change (FC) in assay [2] and in assay [4] were 6 and 4.3, respectively.
With `CC(C)(C)Cc1c(-c2cn[nH]c2)sc(N)c1C(=O)c1ccc(Cl)cc1`, the inhibition in assay [1] came to 1%; in assay [3] it was 1%; in assay [5], 31%; in assay [6], 27%; in assay [7], 1%. The fold change (FC) turned out to be 2.5 in assay [2] and 1.7 in assay [4].
Turning to `CC(C)(C)Cc1c(Br)sc(N)c1C(=O)c1ccc(Cl)cc1`, the inhibition in assay [1] is 1%; in assay [3], 1%; in assay [5] it was 50%; in assay [6], 48%; in assay [7] it was 2%. In addition, the figures for the fold change (FC) in assay [2] and in assay [4] were 6.8 and 4.5, respectively.
Turning to `CC(C)(C)Cc1csc(N)c1C(=O)c1ccc(Cl)cc1`, the inhibition in assay [1] came out at 1%; in assay [3] it was 5%; in assay [5], 37%; in assay [6], 35%; in assay [7], 6%. In addition, the fold change (FC) in assay [2] came to 3.9; in assay [4] it was 1.6.
In the case of `Cc1c(-c2ccccc2)sc(N)c1C(=O)c1ccc(Cl)cc1`, the inhibition in assay [1] is 1%; in assay [3], 1%; in assay [5] it was 20%; in assay [6], 18%; in assay [7] it was 8%. Moreover, the fold change (FC) in assay [2] and in assay [4] was 1.5 throughout.
In the case of `CC(C)(C)Cc1csc(N)c1C(=O)c1cccc(Cl)c1`, the inhibition amounted to 2% in assay [1]; 8% in assay [3]; 42% in assay [5]; 45% in assay [6]; 1% in assay [7]. The fold change (FC) in assay [2] was determined as 4.3; in assay [4], 1.5.
Take `Cc1sc(N)c(C(=O)c2ccc(Cl)cc2)c1-c1ccccc1`: the inhibition in assay [1] came to 1%; in assay [3], 1%; in assay [5], 21%; in assay [6], 16%; in assay [7] it was 1%. The fold change (FC) turned out to be 1.4 in assay [2] and 1.6 in assay [4].
On to `Cc1ccc(C(=O)c2c(CC(C)(C)C)csc2N)cc1`, for which the inhibition worked out at 1% in assay [1]; 1% in assay [3]; 35% in assay [5]; 38% in assay [6]; 1% in assay [7]. Moreover, the fold change (FC) in assay [2] turned out to be 3.3; in assay [4] it was 2.
As to `CC(C)(C)Cc1c(-c2cccc(F)c2F)sc(N)c1C(=O)c1ccc(Cl)cc1`, the inhibition in assay [1] came to 1%; in assay [3], 1%; in assay [5] it was 63%; in assay [6] it was 60%; in assay [7], 3%. Besides, the fold change (FC) was 6.1 in assay [2] and 4.9 in assay [4].

By inhibition is commonly meant the drop in the measured response relative to a control, in per cent.

The values are drawn from ChEMBL document CHEMBL3098020, “Synthesis and biological evaluation of novel 2-amino-3-aroyl-4-neopentyl-5-substituted thiophene derivatives as allosteric enhancers of the A₁ adenosine receptor” (Bioorg Med Chem, 2014).
